Assay results from the array DNA melting data of Ke et al. (doi:10.1101/2024.01.08.574731).

Assays:
[1] = folding enthalpy; higher = less favourable; fluorescence melt of hairpins on a sequencing array, two-state fit; settings: sodium 0.088 M
In short: (§1)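 Melting temperature and folding enthalpy were obtained by bootstrapped two-state fitting. Fits used Cy3 fluorescence of library hairpins with annealed Cy3 and quencher oligos on a sequenced MiSeq flow cell, imaged in 50 mM Na-HEPES pH 8.0, 25 mM NaCl in 2.5 °C steps up to 60 °C and normalised to pre-quench Cy3 and control constructs. Four replicates were combined by inverse-variance weighting, and fitted temperatures were raised by 9.35 °C to match UV melts.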

[2] = melting temperature; fluorescence melt of hairpins on a sequencing array, two-state fit, raised by 9.35 °C to match UV melts; settings: sodium 0.088 M
In short: as §1

Sequence | folding enthalpy [1] | Tm [2]
GCTGATGGAAACGTCAGC (((((.(....).))))) | -40.3 kcal/mol | 53.3 °C
GTCAGCGAAAGCTACGAC ((((((....)))..))) | -16.8 kcal/mol | 41 °C
GATCTGGGCACAGATC ((((((....)))))) | -40 kcal/mol | 59.3 °C
GTGACGGGAAACCGCCAC (((.(((....))).))) | -42.1 kcal/mol | 52.2 °C
CGCCACGGAAACGTCGCG (((.(((....))).))) | -39.2 kcal/mol | 48.3 °C
GATCGTCTTCACGATC ((((((....)))))) | -45.7 kcal/mol | 53.4 °C
GCTCGGGGAAACTCGGGC ((.((.(....).)).)) | -26 kcal/mol | 46.6 °C
GGGTACGAAAGTACGCCC ((((((....)))..))) | -13.3 kcal/mol | 46.1 °C
GATCTCTGCAGAGATC ((((((....)))))) | -41.6 kcal/mol | 57 °C
GATGCTGGAAACAGCATC (((((((....))))))) | -41.2 kcal/mol | 66.9 °C
GCGTGGCGAAAGCGAGGC ((.(.((....)).).)) | -16.8 kcal/mol | 51.1 °C
GGCTGGGCGAAAGCCGCC (((..(((....)))))) | -19.6 kcal/mol | 58.4 °C
CTGACGAAAGTCAG (((((....))))) | -29 kcal/mol | 65 °C
GATACGCGAAAGCGGATC (((.(((....))).))) | -29.3 kcal/mol | 66 °C
GGGTCCGGAAACGGACTC (.(((((....))))).) | -15.2 kcal/mol | 61.3 °C
GTACGCCGAAAGGCCTAC (((.(((....))).))) | -10.9 kcal/mol | 39.2 °C
GGGAACCGAAAGGTGCCC (((.(((....))).))) | -41.4 kcal/mol | 64.3 °C
